Assay outcomes as filed in PubChem BioAssay.
Rad51 HR inh: human RAD51 strand exchange inhibitors, primary screen, biochemical, fluorescence; DNA repair protein RAD51 homolog 1 (Homo sapiens), Q06609; hRad51 DNA strand exchange, fluorescence dequenching; inhibition, % at 10 µM; 0.085% of 200,000 active;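 active = inhibition above 40% at the single screening dose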;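 note: 0% = DMSO control wells and 100% = blanks with heterologous ssDNA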
Target sequence (Q06609 whole entry, looked up): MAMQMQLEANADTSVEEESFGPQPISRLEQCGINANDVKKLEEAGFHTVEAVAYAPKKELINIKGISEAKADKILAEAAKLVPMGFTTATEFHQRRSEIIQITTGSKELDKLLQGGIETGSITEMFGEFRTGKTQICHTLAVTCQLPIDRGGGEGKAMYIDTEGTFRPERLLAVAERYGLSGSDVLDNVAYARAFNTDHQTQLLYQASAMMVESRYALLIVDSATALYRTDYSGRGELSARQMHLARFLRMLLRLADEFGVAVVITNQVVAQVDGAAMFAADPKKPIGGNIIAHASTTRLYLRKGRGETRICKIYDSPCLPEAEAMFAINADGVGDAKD
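System: hRad51 filaments on single-stranded DNA; reagent: Fluorescein- and BHQ1-tagged 47-mer duplex; compound dosing: one concentration, 10 µM final; timing: filaments 15 min 37 °C, then compound 30 min; measured by: fluorescein emission 520 nm, excitation 485 nm; benchmarks: per-plate controls and blanks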
m-calpain inh: inhibitors of pig calpain II, primary screen, biochemical, fluorogenic peptide substrate, 1536-well. 0.37% of 220,000 active. inhibition, % at 16 µM. purified calpain II, 30 min;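 active = inhibition above about 50%, limit read from the data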
Lmaj promast: Leishmania major promastigote growth inhibition, primary screen. AID 1063, 2008. 9% of 200,000 active. Leishmania major promastigotes, resazurin fluorescence viability. inhibition, % at 10 µM; in the data active = inhibition above about 50%;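 note: promastigotes grown with compound for 44 hours at 28 °C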
PMI act: activators of human PMI, primary screen, biochemical, fluorescence intensity, near-Km mannose 6-phosphate. AID 1214, 2008. purified human PMI, coupled resazurin fluorescence, 20 min; hits give high values; 1 = vehicle control, 0 substrate-free wells. 0.005% of 190,000 active. activation factor at 20 µM;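 active = activation factor of 2 or more at 20 µM, relative to plate controls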
PMI act hi M6P: human PMI activators, high substrate, primary screen, biochemical, fluorescence intensity, near-saturating mannose 6-phosphate; coupled PMI enzyme assay, resazurin fluorescence, 20 min; hits give high values; 1 = untreated enzyme, 0 = substrate-free blank; activation factor at 20 µM; 0.34% of 190,000 active; AID 1216, 2008; Mannose-6-phosphate isomerase (Homo sapiens), P34949;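 active = activation factor of 2 or more at 20 µM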
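test system = human PMI in coupled enzyme assay | medium = HEPES-buffered pH 7.4 with magnesium and detergent | also added = 1.0 mM mannose-6-phosphate substrate with 0.22 mM NADP+ | compound = 20 µM single dose | times = 20 min incubation at room temperature | measured by = resorufin fluorescence (Ex 544/Em 590 nm) from resazurin via diaphorase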
WT yeast gro inh: growth inhibition of WT strain, primary screen, mitochondrial fusion inhibitor project, WT and mutant strains, chemical genetic; 2.1% of 190,000 active; inhibition, % at 10 µM; mitochondrial fusion phenotypic screen; in the data active = inhibition above about 58%; tested in S. cerevisiae
* marks the source's active call; other numbers are inactive results; . = no result given. Rows were chosen to be rich in hits. Some 9.8% of all compounds tested hit in one or more screens of this group.

SMILES | Rad51 HR inh | m-calpain inh | Lmaj promast | PMI act | PMI act hi M6P | WT yeast gro inh
CCn1c(-c2csc3c2CCC(C)C3)n[nH]c1=S (centres undefined) | . | 4 | 36 | 1 | 1 | 47
COC(=O)c1ccc(C(=O)NCCCCO)cc1 | . | 3 | -7 | 1 | 1 | -3
COc1ccc2nc(N3CCCCC3)c(/C=C3\SC(=S)NC3=O)cc2c1 | . | 27 | . | . | . | .
O=C(/C=C/c1ccccc1Cl)c1ccc[nH]1 | . | 20 | 74* | 1 | 1 | 10
Cc1cc(C)n(-c2nc(NCCC(C)C)c3c4c(sc3n2)COC(C)(C)C4)n1 | . | -16 | 71* | 0.8 | 0.9 | 80*
COc1ccc(CC2(CO)CCN(C(C)COc3ccccc3)CC2)cc1 (centres undefined) | 5 | -35 | 79* | . | . | -7
CCCOc1ccc(C(=O)NCC(C)(C)N2CCOCC2)cc1 | 7 | 28 | -7 | 1 | 1 | -18
COc1cc(/C(C#N)=C/c2ccccc2)c([N+](=O)[O-])cc1OC | 12 | 10 | 7 | 0.8 | 0.7 | 4
Cc1ccc(OC(C)C(=O)Nc2ccc(C)c(S(=O)(=O)Nc3ccc(C)cc3C)c2)cc1 (centres undefined) | 0 | 4 | 67* | 0.8 | 0.8 | 43
COc1ccc(C2SCC(=O)N2CC23CC4CC(CC(C4)C2)C3)cc1 (centres undefined) | 2 | 17 | 33 | 0.9 | 0.9 | 76*
CN(C)CCNc1ncnc2c1sc1nc(N3CCCC3)c3c(c12)CC(C)(C)OC3 | . | -12 | . | . | . | .
O=C(OCC(=O)N1CCc2ccccc21)c1cccc(S(=O)(=O)N2CCCc3ccccc32)c1 | 1 | -4 | 98* | 0.9 | 1 | -11
O=C(CSCc1ccccc1)N1CCN(Cc2ccc3c(c2)OCO3)CC1 | -5 | -18 | 99* | 0.9 | 0.9 | -4
CCc1sc(C(=O)NCCc2ccc(S(N)(=O)=O)cc2)cc1Br | 2 | -4 | 14 | 1 | 0.9 | -16
O=C(COc1ccccc1)N1CCc2ccccc21 | 0 | 20 | 9 | 1 | 1 | -8
O=C(N/N=C/c1cc2c(cc1Br)OCO2)c1cccnc1 | 5 | -19 | 2 | 1.1 | 1.1 | 5
NC(N)=N/N=C/c1ccc(OCc2ccccc2)cc1 | -3 | -13 | 101* | 1 | 1 | 19
O=[N+]([O-])c1cc(C(F)(F)F)ccc1NCCc1c[nH]c2ccccc12 | -2 | 50* | 4 | 0.7 | 0.8 | 62*
COc1ccc(NC(=S)Nc2cccc(S(=O)(=O)N3CCCCC3)c2)cc1 | -6 | 7 | 95* | 1 | 1 | -16
COc1ccc(C2CC(c3ccccc3)=NN2C(=S)Nc2ccccc2)cc1 (centres undefined) | 7 | -4 | 37 | 0.9 | 0.9 | 15
c1ccc(SCCCCNC2CCCC2)cc1 | 16 | -11 | 87* | 1 | 1.1 | 21
COCCNCCOc1ccc(C)cc1[N+](=O)[O-] | -38 | 1 | 1 | 1 | 0.9 | 13
CC(=O)c1cc(CN2CCN(Cc3ccc(C)cc3)C(CCO)C2)cs1 (centres undefined) | -3 | -21 | 73* | 0.8 | 0.9 | 2
FC(F)(F)c1cc(-c2ccco2)nc(N2CCN(c3ccccc3)CC2)n1 | 1 | 12 | 0 | 0.8 | 0.8 | 27
O=C(/C=C/c1ccc(F)cc1)Nc1ccc2[nH]c(=O)[nH]c2c1 | 24 | -26 | . | . | . | .
